This is a sample that favours compounds with a hit; in the whole collection about 3.7% have one here.
HCV core dimer – blocks dimerization of HCV core protein. inhibition, % at 5 µM. TR-FRET GST/Flag-core106 dimerization, 1536-well. AID 1899. actives 0.33% (n = 300,000);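 active = inhibition above the mean of all tested compounds plus 3 SD, set per screening campaign, cut at about 45% in these data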
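Assay system: Tagged HCV core106 pair (GST and Flag) | Buffer or medium: KF-containing HEPES buffer, pH 7.45, DTT, CHAPS, BSA | Also added: Eu donor and XL665 acceptor anti-tag antibodies | Dosing: One concentration, 5 µM, in 0.5% DMSO | Timing: 4 h at 22.5 °C | Technique: TR-FRET 671 and 617 nm emission | Repeats: Singlicate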
TAAR1 ag – agonists of human TAAR1; Q96RJ0; CHO RD-HGA16 TAAR1, Fluo-8 calcium fluorescence; vehicle wells 0%, saturating PEA agonist 100%; activation, % at 3 µM; actives 0.99% (n = 360,000); AID 624467;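 active = activation above the mean activation of all test compounds in the run plus 3 SD, cut at about 38% in these data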
Target sequence (Q96RJ0 whole entry, looked up): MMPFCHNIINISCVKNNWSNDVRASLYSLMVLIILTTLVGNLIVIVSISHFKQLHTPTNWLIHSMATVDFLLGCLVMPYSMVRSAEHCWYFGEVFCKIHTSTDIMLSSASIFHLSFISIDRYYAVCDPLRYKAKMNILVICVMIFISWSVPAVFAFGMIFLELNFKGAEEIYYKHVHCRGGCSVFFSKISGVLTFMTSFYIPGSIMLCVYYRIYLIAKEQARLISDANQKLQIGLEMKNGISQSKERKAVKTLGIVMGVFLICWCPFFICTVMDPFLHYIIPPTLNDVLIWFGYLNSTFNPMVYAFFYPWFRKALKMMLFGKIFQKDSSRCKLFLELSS
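Assay system: CHO-derived RD-HGA16 cells with stable Gα16 and human TAAR1; timing: 17-24 h seeding, 75 min 37 °C dye, 30 min RT; read-out: % activation from peak over basal fluorescence ratio, DMSO-to-PEA scaled; measured by: kinetic Fluo-8 calcium fluorescence; benchmarks: low control DMSO, high control PEA (EC100); doses: 3 µM single concentration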
TAAR1 antagonist – human TAAR1 antagonism; Q96RJ0; CHO RD-HGA16 TAAR1, Fluo-8 calcium fluorescence, antagonist; inhibition, % at 3 µM; actives 1.5% (n = 360,000); AID 624466;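 active = inhibition above a per-plate cutoff, the mean inhibition of test compounds on that plate plus 3 SD, cut at about 49% in these data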
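System: CHO RD-HGA16 cells bearing hTAAR1. Reagent: EC80 β-phenethylamine stimulus. Schedule: seeding 17-24 h prior, 75-min 37 °C, 30-min RT dye loading. Signal: Fluo-8 intracellular calcium dye fluorescence, real-time kinetic reads. Read-out: % inhibition from peak post-agonist over basal fluorescence ratio. Benchmarks: vehicle wells and EC80 agonist wells. Replicates: n of 1.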
rCAG binder – r(CAG) repeat RNA binding | TO-PRO-1 dye displacement fluorescence | inhibition, % at 3 µM | actives 1.3% (n = 370,000);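 active = inhibition above the plate cutoff, the mean of all test compounds on that plate plus 3 SD, cut at about 35% in these data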;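 also: higher means more dye released from RNA so lower well fluorescence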
HCV NS3 hel inh – blocks Hepatitis C virus NS3 helicase unwinding. NS3 helicase DNA unwinding, Cy5 molecular beacon fluorescence. inhibition, % at 10.9 µM. actives 0.56% (n = 290,000);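 active = inhibition above the mean of all tested compounds plus 3 SD, set per campaign, cut at about 35% in these data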
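Test system: hepatitis C virus NS3 helicase domain fragment enzyme. Also added: annealed dual-labelled DNA beacon duplex, ATP-started. Timing: 60 min unwinding reaction at 25 °C after ATP addition. Technique: Cy5 fluorescence. Measure: % inhibition of unwinding.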
rCAG bind conf – r(CAG) RNA repeat binding, confirmation. shares compounds with rCAG binder. TO-PRO-1 dye displacement fluorescence. inhibition, % at 3 µM. actives 70% (n = 4,300). AID 652065;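 active = inhibition above a per-plate cutoff, the mean inhibition of sample wells plus 3 SD, cut at about 35% in these data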;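 also: loss of TO-PRO-1 fluorescence as compound displaces dye from 1x1 AA loop RNA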
DNA CAG counter – counter-screen for rCAG RNA binders: DNA CAG dye complex inhibitors | actives 94% (n = 4,300) | shares compounds with rCAG binder | d(CAG) DNA oligo TO-PRO-1 dye displacement, fluorescence | inhibition, % at 3 µM;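 active = inhibition above its plate's cutoff, the mean test-well inhibition plus 3 SD, cut at about 4.8% in these data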;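 also: hits displace the dye from DNA and so lower well fluorescence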
DNA CAG DR – counter-screen for rCAG binders: inhibitors of DNA CAG TO-PRO-1 complex; shares compounds with rCAG binder; DNA CAG/GTC duplex TO-PRO-1 dye displacement fluorescence; IC50, µM; actives 20% (n = 250); in the data active = IC50 below about 10 µM
Large screens that a line does not name were inactive (follow-up assays come after a bar, where shown).

C[C@H](O)[C@@H]1CN2CCc3c([nH]c4c(-c5ccccc5)cccc34)[C@@H]2C[C@@H]1N(C)C(=O)c1ccco1	none (no result: HCV core dimer, TAAR1 ag, TAAR1 antagonist, HCV NS3 hel inh)
CCOC(=O)c1sc(N2N=C(C)/C(=C\c3ccc(OCC(=O)OC)cc3)C2=O)nc1C	rCAG binder 52.1 | rCAG bind conf 45.4 | DNA CAG counter 10.0
CCS(=O)(=O)c1ccc(O)c(NC(=O)c2ccc(S(=O)(=O)N3CCCCCC3)cc2)c1	rCAG binder 37 (no result: HCV core dimer, HCV NS3 hel inh) | rCAG bind conf 46 | DNA CAG counter 11
COc1cccc(C(=O)/C=C/Nc2ccc(S(=O)(=O)Nc3ccc(C(C)=O)cc3)cc2)c1	none
COc1cccc(CNC(=O)C2CCN(c3nc(OC)nc(OC)n3)CC2)c1	none (no result: HCV core dimer, TAAR1 ag, TAAR1 antagonist, HCV NS3 hel inh)
CCNC(=O)C[C@H]1CC[C@H]2[C@@H](COc3ccc(NC(=O)Nc4ccccc4)cc3C(=O)N2C)O1	none (no result: HCV core dimer, TAAR1 ag, TAAR1 antagonist, HCV NS3 hel inh)
O=C(c1cc(C(=O)N2CCOCC2)c2nc3ccccc3n2c1)c1cc(Cl)cc(Cl)c1O	rCAG binder 46 | rCAG bind conf 44 | DNA CAG counter 12
O=C(NNC(=S)NC1CCCCC1)c1cccc(S(=O)(=O)Nc2ccccc2Cl)c1	rCAG binder 56 | rCAG bind conf 51 | DNA CAG counter 19
COc1ccc(O)c(C(=O)c2cc(SCC(=O)O)c3nc4sc5c(c4c(=O)n3c2)CCCC5)c1	rCAG binder 42 | rCAG bind conf 89 | DNA CAG counter 63
COC(=O)[C@]12C[C@H](CC(=O)NCc3cccc(C(F)(F)F)c3)C(=O)N(Cc3ccco3)C1=C[C@H](C(C)(C)C)O[C@@H]2C	none (no result: HCV core dimer, TAAR1 ag, TAAR1 antagonist, HCV NS3 hel inh)
Cc1ccc([N+](=O)[O-])cc1S(=O)(=O)Nc1cccc(S(=O)(=O)Nc2ccccc2C(=O)O)c1	rCAG binder 46 (no result: HCV core dimer, HCV NS3 hel inh) | rCAG bind conf 38 | DNA CAG counter 9.3
Cc1cccc(NC(=O)COc2ccc(/C=C\c3[nH]c(=O)[nH]c(=O)c3[N+](=O)[O-])cc2)c1	rCAG binder 87 | rCAG bind conf 87 | DNA CAG counter 66
Cc1ccc(S(=O)(=O)N(CC(=O)Nc2ccccc2C(=O)O)c2ccccc2C)cc1	rCAG binder 58 | rCAG bind conf 50 | DNA CAG counter 15
COc1cc2c(cc1NC(=O)c1ccccc1-c1ccccc1C(=O)O)-c1ccccc1C2	rCAG binder 66 (no result: HCV core dimer, HCV NS3 hel inh) | rCAG bind conf 60 | DNA CAG counter 20
C[C@@H]1[C@@H](O)C[C@@]2(C[C@H](O)c3ccccc3O2)O[C@H]1c1ccccc1	none (no result: HCV core dimer, TAAR1 ag, TAAR1 antagonist, HCV NS3 hel inh)
O=C(NCc1ccccc1)c1sc(=S)n2c1[nH]c(=O)c1ccccc12	TAAR1 ag 44, rCAG binder 47 | rCAG bind conf 83 | DNA CAG counter 50
Fc1cccc2sc(Nc3nc4c(F)cccc4s3)nc12	rCAG binder 58 | rCAG bind conf 60 | DNA CAG counter 24
CCOC(=O)c1ccc(NC(=O)c2cc(S(=O)(=O)N3CCOCC3)ccc2O)cc1	rCAG binder 49 | rCAG bind conf 40 | DNA CAG counter 9.2
CC(=O)N(c1ccc2oc(=O)sc2c1)S(=O)(=O)c1cccc2cccnc12	rCAG binder 37 | rCAG bind conf inactive | DNA CAG counter 5.3
CCCCCOC(=O)C1C(c2ccccc2)C(C(=O)O)C1c1ccccc1 (stereo not drawn)	rCAG binder 35 | rCAG bind conf inactive | DNA CAG counter inactive
CC(C)NC(=O)N[C@@H]1C[C@@H]2O[C@H](CO)CC[C@@H]2O[C@@H]1CCc1ccc(-c2ccccc2F)cc1	none (no result: HCV core dimer, TAAR1 ag, TAAR1 antagonist, HCV NS3 hel inh)
O=[N+]([O-])c1cc(Br)c(O)c(/C=N/Nc2nnnn2-c2cccc3ccccc23)c1	rCAG binder 92 | rCAG bind conf 89 | DNA CAG counter 63
COc1ccc(C(=O)N/N=C(\Cc2ncc[nH]2)c2ccccc2)cc1	none
CN(Cc1ccccc1F)C(=O)C1CCCN(c2ncccn2)C1 (stereo not drawn)	none (no result: HCV core dimer, TAAR1 ag, TAAR1 antagonist, HCV NS3 hel inh)
COC(=O)[C@]12C[C@H](CC(=O)NCc3cccc(C(F)(F)F)c3)C(=O)N(Cc3ccco3)C1=C[C@H](C(C)C)O[C@@H]2C1CC1	none (no result: HCV core dimer, TAAR1 ag, TAAR1 antagonist, HCV NS3 hel inh)
CCOC(=O)[C@]12CCCCC/C=C\1N(CCc1ccc(Cl)cc1)C(=O)[C@H]2CC(=O)NCC1CCCCC1	none (no result: HCV core dimer, TAAR1 ag, TAAR1 antagonist, HCV NS3 hel inh)
CN(C)CCNC(=O)c1ccc(CS(=O)(=O)c2c(Cl)cccc2Cl)o1	none
Cc1cc(C(=O)N/N=C/c2cc(Br)ccc2OC(=O)c2ccccc2Cl)n[nH]1	none
COc1cc(/C=C2/C(=N)N3C(c4ccccc4)=CSC3=NC2=O)ccc1OCC(=O)O	none
O=S(=O)(N/N=C1/CC(c2ccccc2)Oc2ccccc21)c1ccccc1 (stereo not drawn)	rCAG binder 35.6 (no result: HCV core dimer, HCV NS3 hel inh) | rCAG bind conf inactive | DNA CAG counter 9.6
O=C(COc1ccc(Cl)cc1)Nc1cc(NC(=O)COc2ccc(Cl)cc2)cc(C(=O)O)c1	rCAG binder 73.8 | rCAG bind conf 82.2 | DNA CAG counter 48.2
CCCCCCN1CCS(=O)(=O)N(Cc2ccc(F)cc2)C(C(=O)OC)C1 (stereo not drawn)	none (no result: HCV core dimer, TAAR1 ag, TAAR1 antagonist, HCV NS3 hel inh)
Cc1c(CCCC(=O)O)sc(N)c1C(=O)c1cccc(C(F)(F)F)c1	rCAG binder 46.8 (no result: HCV NS3 hel inh) | rCAG bind conf inactive | DNA CAG counter 5.0
O=C(CSc1ccc([N+](=O)[O-])cc1)Nc1cccc(S(=O)(=O)Nc2ccccc2F)c1	rCAG binder 50 | rCAG bind conf 37 | DNA CAG counter 13
C[C@H]1COc2cc(F)ccc2S(=O)(=O)N1C	none (no result: HCV core dimer, TAAR1 ag, TAAR1 antagonist, HCV NS3 hel inh)
CCOC(=O)CSc1ccc2ccccc2n1	none
O=C(Nc1cccc(C(=O)NC2CC2)c1)c1ccc(Cl)c(S(=O)(=O)N2CCOCC2)c1	none (no result: HCV core dimer, HCV NS3 hel inh)
O=S1(=O)c2c(cccc2N2CCSCC2)Oc2ccccc2CN1Cc1cn(Cc2cccc(F)c2)nn1	none (no result: HCV core dimer, TAAR1 ag, TAAR1 antagonist, HCV NS3 hel inh)
Cc1ccc(S(=O)(=O)Nn2c(O)c(C=C3N=c4ccccc4=N3)sc2=S)cc1	rCAG binder 94.4 | rCAG bind conf 88.0 | DNA CAG counter 59.5
COC(=O)[C@]12C[C@H](CC(=O)N3CCSCC3)C(=O)N(CCc3ccc(OC)c(OC)c3)C1=C[C@H](C(C)(C)C)O[C@@H]2C	none (no result: HCV core dimer, TAAR1 ag, TAAR1 antagonist, HCV NS3 hel inh)
CC1(C(=O)NCc2ccccc2)Oc2ccccc2NC1=O (stereo not drawn)	none
COc1cc(C2C3=C(Nc4nc(N)[nH]c(=O)c42)c2ccccc2C3=O)ccc1O (stereo not drawn)	rCAG binder 61 | rCAG bind conf inactive | DNA CAG counter 20
C=CCN1C(=O)/C(=C/c2ccc(OCC(=O)O)cc2)S/C1=N/c1nccs1	rCAG binder 56 | rCAG bind conf 57 | DNA CAG counter 17

Screening results as filed in PubChem BioAssay.
